Experimental data as given in ChEMBL document CHEMBL3124885, “Discovery of 7-tetrahydropyran-2-yl chromans: β-site amyloid precursor protein cleaving enzyme 1 (BACE1) inhibitors that reduce amyloid β-protein (Aβ) in the central nervous system” (J Med Chem, 2014).

Experiments:
Plasma [1] = test: Unbound plasma concentration in CD-1 mouse at 3 mg/kg, iv and 10 mg/kg, po measured at 4 hrs; type: ADME, organism-based; settings: in vivo
Method in brief: (§1)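 Male CD-1 mice, 3 per cohort, dosed 3 mg/kg iv and 10 mg/kg po; plasma drawn at 1 and 4 h, brains harvested from oral groups only. Formulations varied by compound: 40% PEG 400/10% EtOH/50% H₂O; 30% captisol in H₂O; iv 50 mM citrate in saline (pH 4); po 1% CMC/0.5% Tween/5 mM citrate in H₂O.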

Cavia porcellus = test: Hepatic clearance in Hartley guinea pig at 3 mg/kg, iv; type: ADME, organism-based, Liver; parameters: dose 3 mg/kg, route intravenous; settings: in vivo
[2] = Ratio of unbound drug level in brain to plasma in Hartley guinea pig at 100 mg/kg, po measured at 3 hrs; type: ADME, organism-based, Cavia porcellus; parameters: dose 100 mg/kg, route oral; settings: brain and plasma (unbound), read-out: K(p,uu,brain)
Method in brief: (§2)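 Male Hartley guinea pigs given single oral doses of 30, 60 or 100 mg/kg in 1% CMC/0.5% Tween/5 mM citrate in H₂O, 6–8 animals per cohort. Plasma, brain and CSF sampled at 1–12 h; free brain to free plasma ratio computed.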

Plasma [3] = test: Unbound plasma concentration in cynomolgus monkey at 0.5 mg/kg, iv and 100 mg/kg, po measured at 2 hrs; type: ADME, organism-based, Macaca fascicularis; settings: in vivo
Method in brief: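 Female cynomolgus monkeys, three per dosing route, received 0.5 mg/kg iv and 100 mg/kg po. Unbound plasma concentration was reported at 2 h and 4 h post-dose.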

Cynomolgus monkey = test: Hepatic clearance in cynomolgus monkey at 0.5 mg/kg, iv; type: ADME, organism-based, Macaca fascicularis, Liver; parameters: dose 0.5 mg/kg, route intravenous; settings: in vivo
Plasma [4] = test: Unbound plasma concentration in CD-1 mouse at 3 mg/kg, iv and 10 mg/kg, po measured at 1 hr; type: ADME, organism-based; settings: in vivo; method in brief: as §1
[5] = Dissociation constant, pKa of the compound by parallel capillary electrophoresis method; type: physicochemical
Method in brief: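 pKa determined by a 24-point parallel capillary electrophoresis method, quantitation by UV absorbance at 229 nm.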

[6] = Intrinsic clearance in CD-1 mouse hepatocytes at 2 uM after 60 to 120 mins; type: ADME, cell-based, Hepatocyte; settings: read-out: CLH
[7] = Drug uptake in Sprague-Dawley rat CSF at 60 mg/kg, po measured at 1 hr; type: ADME, organism-based, Cerebrospinal fluid; parameters: dose 60 mg/kg, route oral; settings: read-out: Drug uptake
Method in brief: (§3)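 Male Sprague−Dawley rats dosed orally at 60 mg/kg in 1% CMC/0.5% Tween/5 mM citrate in H₂O; CSF compound concentration (nM) at 1–12 h.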

[8] = Ratio of unbound drug level in brain to plasma in Sprague-Dawley rat at 60 mg/kg, po measured at 8 hrs; type: ADME, organism-based; parameters: dose 60 mg/kg, route oral; settings: brain and plasma (unbound), read-out: K(p,uu,brain)
Method in brief: (§4)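 Male Sprague–Dawley rats dosed 60 mg/kg po in 1% CMC/0.5% Tween/5 mM citrate in H₂O; plasma, brain and CSF taken at 1, 3, 5, 8 and 12 h; unbound plasma and brain levels and their ratio determined.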

[9] = Ratio of unbound drug level in brain to plasma in Hartley guinea pig at 60 mg/kg, po measured at 3 hrs; type: ADME, organism-based, Cavia porcellus; parameters: dose 60 mg/kg, route oral; settings: brain and plasma (unbound), read-out: K(p,uu,brain); method in brief: as §2
Brain [10] = test: Fraction unbound in Sprague-Dawley rat brain at 60 mg/kg, po measured at 1 hr; type: ADME, organism-based; parameters: dose 60 mg/kg, route oral; settings: in vivo; method in brief: as §4
[11] = Drug uptake in Hartley guinea pig CSF at 60 mg/kg, po measured at 5 hrs; type: ADME, organism-based, Cavia porcellus, Cerebrospinal fluid; parameters: dose 60 mg/kg, route oral; settings: read-out: Drug uptake
Method in brief: (§5)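 Male Hartley guinea pigs, oral dosing (CMC/Tween/citrate suspension or PEG/EtOH/H₂O solution), six or eight animals per cohort; CSF drug concentration (nM) measured at each time point.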

[12] = Drug uptake in Hartley guinea pig CSF at 60 mg/kg, po measured at 3 hrs; type: ADME, organism-based, Cavia porcellus, Cerebrospinal fluid; parameters: dose 60 mg/kg, route oral; settings: read-out: Drug uptake; method in brief: as §5
[13] = Intrinsic clearance in Sprague-Dawley rat hepatocytes at 2 uM after 60 to 120 mins; type: ADME, cell-based, Hepatocyte; settings: read-out: CLH
Brain [14] = test: Fraction unbound in Sprague-Dawley rat brain at 60 mg/kg, po measured at 3 hrs; type: ADME, organism-based; parameters: dose 60 mg/kg, route oral; settings: in vivo; method in brief: as §4
[15] = Ratio of unbound drug level in brain to plasma in Hartley guinea pig at 60 mg/kg, po measured at 5 hrs; type: ADME, organism-based, Cavia porcellus; parameters: dose 60 mg/kg, route oral; settings: brain and plasma (unbound), read-out: K(p,uu,brain); method in brief: as §2
Mus musculus = test: Hepatic clearance in CD-1 mouse at 3 mg/kg, iv; type: ADME, organism-based, Liver; parameters: dose 3 mg/kg, route intravenous; settings: in vivo; method in brief: as §1
[16] = Unbound plasma concentration in Hartley guinea pig at 60 mg/kg, po measured at 12 hrs; type: ADME, organism-based, Cavia porcellus; parameters: dose 60 mg/kg, route oral; settings: in vivo
Method in brief: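 Male Hartley guinea pigs were dosed orally at 30, 60 or 100 mg/kg, with six or eight animals per cohort. The vehicle was either a suspension in 1% CMC/0.5% Tween/5 mM citrate in H₂O or a 40/10/50 PEG/EtOH/H₂O solution, depending on compound. Unbound plasma concentration was sampled at 1–12 h post-dose alongside brain, CSF and CSF Aβ₁₋₄₀.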

[17] = Drug uptake in Sprague-Dawley rat CSF at 60 mg/kg, po measured at 12 hrs; type: ADME, organism-based, Cerebrospinal fluid; parameters: dose 60 mg/kg, route oral; settings: read-out: Drug uptake; method in brief: as §3
[18] = Ratio of unbound drug level in brain to plasma in CD-1 mouse measured at 1 hr; type: ADME; settings: mouse, 1 h
Method in brief: (§6)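 Male CD-1 mice given 10 mg/kg po, 3 per cohort; plasma and brain collected at 1 and 4 h. Free brain/plasma ratio from unbound concentrations; coverage ratio = free brain concentration divided by HEK293 Aβ₁₋₄₀ cell IC50.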

[19] = Drug uptake in Hartley guinea pig CSF at 60 mg/kg, po measured at 1 hr; type: ADME, organism-based, Cavia porcellus, Cerebrospinal fluid; parameters: dose 60 mg/kg, route oral; settings: read-out: Drug uptake; method in brief: as §5
[20] = Ratio of unbound drug level in brain to plasma in CD-1 mouse measured at 4 hrs; type: ADME; settings: CD-1, mouse, read-out: K(p,uu,brain); method in brief: as §6
[21] = Ratio of unbound drug level in brain to plasma in Sprague-Dawley rat at 60 mg/kg, po measured at 1 hr; type: ADME, organism-based; parameters: dose 60 mg/kg, route oral; settings: brain and plasma (unbound), read-out: K(p,uu,brain); method in brief: as §4
[22] = Fraction unbound in Hartley guinea pig brain at 60 mg/kg, po measured at 5 hrs; type: ADME, organism-based, Cavia porcellus; parameters: dose 60 mg/kg, route oral; settings: in vivo
Plasma [23] = test: Unbound plasma concentration in Sprague-Dawley rat at 60 mg/kg, po measured at 1 hr; type: ADME, organism-based; parameters: dose 60 mg/kg, route oral; settings: in vivo
Method in brief: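 Male Sprague-Dawley rats were given a single 60 mg/kg oral dose in 1% CMC/0.5% Tween/5 mM citrate in H₂O. Free plasma concentration was determined at 1, 3, 5, 8 and 12 h. Brain, CSF and CSF Aβ₁₋₄₀ were sampled at the same times.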

[24] = Ratio of unbound drug level in brain to plasma in Sprague-Dawley rat at 60 mg/kg, po measured at 12 hrs; type: ADME, organism-based; parameters: dose 60 mg/kg, route oral; settings: brain and plasma (unbound), read-out: K(p,uu,brain); method in brief: as §4
[25] = Drug uptake in Hartley guinea pig CSF at 60 mg/kg, po measured at 12 hrs; type: ADME, organism-based, Cavia porcellus, Cerebrospinal fluid; parameters: dose 60 mg/kg, route oral; settings: read-out: Drug uptake; method in brief: as §5
[26] = Drug uptake in cynomolgus monkey CSF at 0.5 mg/kg, iv and 100 mg/kg, po measured at 4 hrs; type: ADME, organism-based, Macaca fascicularis, Cerebrospinal fluid; settings: read-out: Drug uptake
Method in brief: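 Female cynomolgus monkeys, 3 per dosing route; iv formulation PEG400/EtOH/water (40/10/50) solution; oral suspension in 1% CMC, 0.5% Tween 80, 5 mM citrate buffer; CSF concentration measured.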

Brain [27] = test: Fraction unbound in Sprague-Dawley rat brain at 60 mg/kg, po measured at 5 hrs; type: ADME, organism-based; parameters: dose 60 mg/kg, route oral; settings: in vivo; method in brief: as §4
[28] = Ratio of unbound drug level in brain to plasma in Sprague-Dawley rat at 60 mg/kg, po measured at 3 hrs; type: ADME, organism-based; parameters: dose 60 mg/kg, route oral; settings: brain and plasma (unbound), read-out: K(p,uu,brain); method in brief: as §4

CN1C(=O)[C@]2(N=C1N)c1cc(-c3cccnc3F)ccc1O[C@H]1CCOC[C@@H]12
Cp(f) (Plasma [1]): 78 nM
CLH (Cavia porcellus): 110 mL/min/kg
Kp uu at 3 h [2]: 1.3
Cp(f) (Plasma [3]): 3200 nM
CLH (Cynomolgus monkey): 22 mL/min/kg
Cp(f) (Plasma [4]): 300 nM
pKa [5]: 5.8
CLint scaled at 2 µM [6]: 36 mL/min/kg
concentration at 1 h [7]: 290 nM
Kp uu at 8 h [8]: 0.049
Kp uu at 3 h [9]: 1.5
Drug uptake(free) (Brain [10]): 68 nM
concentration at 5 h [11]: 6.9 nM
concentration at 3 h [12]: 23 nM
CLint scaled at 2 µM [13]: 35 mL/min/kg
Drug uptake(free) (Brain [14]): 66 nM
Kp uu at 5 h [15]: 1.7
CLH (Mus musculus): 41 mL/min/kg
Cp(f) [16]: < 3 nM
concentration at 12 h [17]: 85 nM
K(p,uu,brain) [18]: 0.08
concentration at 1 h [19]: 69 nM
Kp uu at 4 h [20]: 0.19
Kp uu at 1 h [21]: 0.022
Drug uptake(free) [22]: 12 nM
Cp(f) (Plasma [23]): 3100 nM
Kp uu at 12 h [24]: 0.048
concentration at 12 h [25]: 2.6 nM
concentration at 4 h [26]: 84 nM
Drug uptake(free) (Brain [27]): 79 nM
Kp uu at 3 h [28]: 0.03
